A short description of data set [1]: Evaluated in vitro for the Cytotoxic activity in the L1210 cell culture screen at 10 uM Maximum cell kill in a 72-h period. The format is cell-based. To be noted: mouse, L1210 cells; read-out: Inhibition. In short, it runs like this:
(§1)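 Compounds were suspended or dissolved in sterile 5 mM phosphate-buffered saline, sonicated 3 min, then serially diluted. L1210 cells were kept in suspension culture in RPMI-1640 with 10% fetal calf serum, penicillin and streptomycin at 37 °C, 98% humidity, 5% CO2. Exponentially growing cells (4 × 10^5 cells/mL) were exposed to compound. Read-out was percent inhibition versus control at maximum cell kill within 72 h, N = 9.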

Data set [2] in a line: Evaluated in vitro for the Cytotoxic activity in the L1210 cell culture screen at 1 uM Maximum cell kill in a 72-h period. The format is cell-based. To be noted: mouse, L1210 cells; read-out: Inhibition. Summed up: as §1
Data set [3] concerns P388. In words: Evaluated for the antitumor activity in the P388 lymphocytic leukemia in female CDF1 mice injected intraperitoneally with 10 E-6 tumor cells dosed for 9 days at 20 mg/kg;. The format is functional, Mus musculus. Particulars: route intraperitoneal. In short, it runs like this: (§2)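 P388 leukaemia screen run to NIH protocol in female CDF1 mice (~25 g). 1 × 10^6 cells were given ip on day 0, and compounds were dosed on days 1–9. Six mice per group, with 5-FU and fluorodeoxyuridine as positive internal standards. T/C values were calculated, and T/C above 125% counted as significant activity.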

The test system of data set [4] is P388. In words: Average days survival of female CDF1 mice bearing lymphocytic leukemia, when 10 E-6 tumor cells were injected intraperitoneally, dosed for 9 days at 20 mg/kg. The format is functional, Mus musculus. To be noted: route intraperitoneal. In short, it runs like this:
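P388 lymphocytic leukemia screen per NIH protocol in female CDF1 mice (~25 g), six per group. 1 × 10^6 cells injected ip on day 0. Compound given at 20 mg/kg on days 1–9. Survival of treated mice recorded and T/C calculated, with T/C above 125% taken as significant. 5-FU and fluorodeoxyuridine served as positive internal standards.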

A short description of data set [5]: Evaluated in vitro for the Cytotoxic activity in the L1210 cell culture screen at 100 uM Maximum cell kill in a 72-h period. To be noted: mouse, L1210 cells; read-out: Inhibition. The format is cell-based. Summed up:
as §1

Data set [6] deals with P388. Nature of the data set: Evaluated for the antitumor activity in the P388 lymphocytic leukemia in female CDF1 mice injected intraperitoneally with 10 E-6 tumor cells dosed for 9 days at 20 mg/kg. The format is functional, Mus musculus. To be noted: route intraperitoneal. Summed up: as §2
Data set [7] has as its system P388. Nature of the data set: Evaluated for the antitumor activity in the P388 lymphocytic leukemia in female CDF1 mice injected intraperitoneally with 10 E-6 tumor cells dosed for 9 days at 20 mg/kg; no significant activity. The format is functional, Mus musculus. Particulars: route intraperitoneal. Summed up:
as §2

Data set [8] is described as follows: Evaluated in vitro for the Cytotoxic activity in the L1210 cell culture screen at 100 uM Maximum cell kill in a 72-h period r. The format is cell-based. Particulars: mouse, L1210 cells; read-out: Inhibition. In short, it runs like this: as §1

`O=C1CCCC1n1cc(F)c(=O)[nH]c1=O` (configuration not stated): in data set [1], the cytotoxicity at 72 h, 10 µM is 49.1%. Moreover, in data set [2], the cytotoxicity at 72 h, 1 µM was found to be 40%. In addition, the T/C (as a rule, the ratio of treated to control) in data set [3] stood at 103%. The compound also came in with an Average survived in data set [4] of 10.5 days. Moreover, the cytotoxicity at 72 h, 100 µM in data set [5] was 65.5%.

Regarding `O=c1[nH]c(=O)n(C2CCC[S+]2[O-])cc1F` (configuration not stated), the cytotoxicity at 72 h, 10 µM in data set [1] is 82.9%. The cytotoxicity at 72 h, 1 µM in data set [2] worked out at 64.9%. In data set [4], the Average survived worked out at 14.5 days. Moreover, in data set [5], the cytotoxicity at 72 h, 100 µM is 84.5%. Besides, the T/C in data set [6] turned out to be 143%.

Consider `O=c1[nH]c(=O)n(C2CCCS2(=O)=O)cc1F` (configuration not stated), for which, in data set [1], the cytotoxicity at 72 h, 10 µM was found to be 85%. Besides, the cytotoxicity at 72 h, 1 µM in data set [2] came to 59.2%. For the same compound, the Average survived in data set [4] came out at 12.17 days. Also, the cytotoxicity at 72 h, 100 µM in data set [5] was 92%. The compound further yielded a T/C in data set [7] of 119%.

As to `O=c1[nH]c(=O)n(C2CCCS2)cc1F` (configuration not stated), the cytotoxicity at 72 h, 10 µM in data set [1] was found to be 52.5%. In data set [2], the cytotoxicity at 72 h, 1 µM turned out to be 16.9%. In addition, the Average survived in data set [4] was 10.17 days. Also, the cytotoxicity at 72 h, 100 µM in data set [5] is 68.5%. In addition, the T/C in data set [6] was 100%.

As for `O=c1[nH]c(=O)n(C2CCCO2)cc1F` (configuration not stated) [TEGAFUR], in data set [1], the cytotoxicity at 72 h, 10 µM came to 67.5%. Also, the cytotoxicity at 72 h, 1 µM in data set [2] came to 17.2%. Also, the Average survived in data set [4] came to 10 days. In data set [6], the T/C amounted to 98%. For the same compound, the cytotoxicity at 72 h, 100 µM in data set [8] came to 81.8%.

Turning to `O=c1[nH]cc(F)c(=O)[nH]1` [FLUOROURACIL], the cytotoxicity at 72 h, 10 µM in data set [1] was determined as 81.2%. The cytotoxicity at 72 h, 1 µM in data set [2] was found to be 79.8%. Further, the Average survived in data set [4] came out at 17.6 days. For the same compound, the cytotoxicity at 72 h, 100 µM in data set [5] was 90.3%. The compound also gave a T/C in data set [6] of 173%.

`O=c1[nH]c(=O)n([C@H]2C[C@H](O)[C@@H](CO)O2)cc1F` [FLOXURIDINE]: the Average survived in data set [4] was 15.17 days. In data set [6], this compound showed a T/C of 149%.

The record behind these values is ChEMBL document CHEMBL1122945, “Synthesis and antitumor activity of a series of ftorafur analogues: the effect of varying electronegativity at the 1'-position” (J Med Chem, 1985).
